Bioassay records from PubChem BioAssay.
The list is not random: actives were taken first. Their share in the collection is about 2%.
HSP90 inh: HSP90 inhibitors, primary screen, cell lysate, luminescence; Rabbit reticulocyte lysate, luciferase refolding luminescence, 3 h; 0.91% of 290,000 active; inhibition, % at 5.6 µM; Heat shock protein HSP 90 (rabbit reticulocyte lysate; luciferase refolding);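 active = inhibition above the screen-wide mean plus 3 SD, computed separately per campaign, cut at about 16% in these data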;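 note: inhibitors lower the luminescence because luciferase stays unfolded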
STAT1 inh: STAT1 signaling inhibitors, primary screen, cell-based, HTS, luciferase reporter. NIH 3T3 STAT1-luciferase reporter, IFN-gamma, luminescence. inhibition, % at 5.5 µM. 0.35% of 200,000 active. AID 920, 2007;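 active = inhibition above a set limit, the mean inhibition across all tested compounds plus 3 SD, cut at about 34% in these data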
STAT3 blocker: IL-6 driven STAT3 reporter inhibitors, primary screen, U3A cells, luciferase, luminescence, MLSCN library; inhibition, % at 5.5 µM; 0.89% of 190,000 active; IL-6 STAT3-luciferase reporter; host cell line lacks STAT1; AID 862, 2007;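 active = inhibition above the mean inhibition across all screened compounds plus 3 SD, cut at about 44% in these data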
STAT3 act: IL-6 driven STAT3 reporter potentiators, primary screen, U3A cells, luciferase, luminescence, MLSCN library. IL-6 STAT3-luciferase reporter; 100% = signal with IL-6 EC80 alone. activation (% of control), % at 5.6 µM. 0.91% of 190,000 active. AID 871, 2007;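 active = activation above the screen-wide mean of compound activation plus 3 SD, cut at about 130% in these data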
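Test system: STAT3-luciferase reporter U3A cells; Detection: reporter luminescence signal; Times: 1 h compound pre-exposure, 6 h IL-6 stimulation, 37 °C; Benchmarks: IL-6-only high control; Also added: IL-6 stimulus at 33 ng/mL final.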
HSP90 confirm: HSP90 inhibitors, confirmation, cell lysate, luminescence | shares compounds with HSP90 inh | rabbit reticulocyte lysate, luciferase refolding luminescence, 3 h | 64% of 2,300 active | inhibition, % at 5.9 µM | AID 1846, 2009; in the data active = inhibition above about 18%
FLuc counter: firefly luciferase inhibitors, HSP90 counter-screen, confirmation, artefact control for HSP90 inhibitor project, biochemical, luminescence, triplicate; shares compounds with HSP90 inh; purified native firefly luciferase; inhibition, % at 5.9 µM; 48% of 2,300 active; AID 1847, 2009;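 active = inhibition above the mean inhibition of all tested sample wells plus 3 SD, cut at about 10% in these data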
Target sequence (P08659 whole entry, looked up): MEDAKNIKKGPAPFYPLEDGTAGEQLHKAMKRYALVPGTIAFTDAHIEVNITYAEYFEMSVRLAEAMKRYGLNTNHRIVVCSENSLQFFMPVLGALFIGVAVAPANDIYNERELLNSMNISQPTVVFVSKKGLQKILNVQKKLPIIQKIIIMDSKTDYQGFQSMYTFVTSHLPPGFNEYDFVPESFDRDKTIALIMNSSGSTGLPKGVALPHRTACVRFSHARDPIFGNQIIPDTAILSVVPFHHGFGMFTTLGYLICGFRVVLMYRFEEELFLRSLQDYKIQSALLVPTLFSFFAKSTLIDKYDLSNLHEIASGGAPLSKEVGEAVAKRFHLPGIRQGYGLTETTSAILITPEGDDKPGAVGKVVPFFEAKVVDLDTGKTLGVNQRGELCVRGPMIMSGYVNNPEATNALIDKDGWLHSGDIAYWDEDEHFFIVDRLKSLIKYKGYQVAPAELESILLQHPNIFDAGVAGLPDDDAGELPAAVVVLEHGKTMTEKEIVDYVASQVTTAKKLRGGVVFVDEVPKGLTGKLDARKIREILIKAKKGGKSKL
A number is an active result; . = inactive; / = no result given.

SMILES	HSP90 inh	STAT1 inh	STAT3 blocker	STAT3 act	HSP90 confirm	FLuc counter
O=C(CCC(=O)N1CCOc2ccccc21)NCCN1CCOCC1	.	/	/	/	/	/
COc1ccccc1N1CCN(c2ccc3ccccc3n2)CC1	.	/	/	/	/	/
CCN(CCO)c1ccc(N=Nc2cc(C)[nH]n2)cc1	57	/	/	/	76	68
COc1ccc(C(=O)Nc2nc3ccccc3[nH]2)cc1OC	.	.	.	.	/	/
C=CCn1c(SCC(=O)NCCOC)nnc1-c1cc2c(s1)CCC(CC)C2 (configuration not stated)	52	.	.	.	.	.
O=C(O)c1ccc2nc(-c3ccccc3)c(-c3ccccc3)nc2c1	42	.	.	.	51	37
CCOc1ccccc1NC(=O)CN1CCC(NC(=O)Nc2ccccc2)CC1	.	/	/	/	/	/
CCC(C)C(NC(=O)C1CCC(C)CC1)C(=O)NC1CCN(Cc2ccccc2)CC1 (configuration not stated)	.	.	/	/	/	/
COc1cccc(Nc2ncnc3ccccc23)c1	.	.	.	.	/	/
Cc1ccc(-n2nc3ccc(NC(=O)C(C)C)cc3n2)cc1	.	.	.	.	/	/
C=CCn1c(SCC(=O)NCC)nnc1-c1cc2c(s1)CCC(CC)C2 (configuration not stated)	.	.	.	.	/	/
Cc1ccc(C(=O)Nc2cccc(NC(=O)c3cccnc3)c2)cc1	38	/	/	/	.	.
CC(C)N(Cc1nccn1C)C(=O)c1cc(COc2ccc3ncccc3c2)on1	.	.	.	.	/	/
O=c1oc2ccccc2cc1-c1nc2ccccc2o1	.	.	.	.	/	/
CCCCc1nnc(NC(=O)CSc2nc(=O)cc(N)n2-c2cccc(C)c2)s1	33	.	.	.	.	.
COc1ccccc1Nc1nc(-c2sc(N)nc2C)cs1	31	/	/	/	.	.
CCCC(=O)Nc1nn(C)c2nc3c(C)cccc3cc12	.	.	.	.	/	/
CCOC(=O)c1[nH]cc(-c2ccccc2)c1N1CCOCC1	18	.	.	.	.	.
O=C(N(c1ccccc1)c1ccccc1)N(c1ccccc1)c1ccccc1	.	/	/	/	/	/
COc1ccc(NC(=O)N2CCCC(c3nc(-c4ccc(C(C)C)cc4)no3)C2)cc1 (configuration not stated)	65	.	.	.	.	.
CC1CCCN(c2ccc3nc4ccccc4c(=O)n3n2)C1 (configuration not stated)	36	51	76	.	60	38
COc1ccccc1Nc1nc(-c2sc(NC(=O)c3ccc([N+](=O)[O-])cc3)nc2C)cs1	72	.	.	.	23	.
COc1cccc(C(=O)Oc2ccc(/C=N/Nc3ccc(C(=O)O)cc3)cc2OC)c1	22	/	/	/	48	31
O=C(C(=O)c1cccnc1)c1cccnc1	20	/	/	/	.	.
Cc1cc(-c2csc(NC(=O)c3ccc(S(=O)(=O)N(C)C)cc3)n2)c(C)n1-c1ccccc1	22	.	.	.	41	.
SMILES	HSP90 inh	STAT1 inh	STAT3 blocker	STAT3 act	HSP90 confirm	FLuc counter
COc1cc(Br)c(C(=O)c2nccc3cc(OC)c(OC)cc23)cc1OC	42	/	/	/	19	.
O=C(C1CCCN(S(=O)(=O)Cc2ccccc2)C1)N1CCCCC1 (configuration not stated)	25	.	.	.	.	.
COc1cc(NC(=S)NC(=O)CCc2ccccc2)cc(OC)c1	.	/	/	/	/	/
CCOc1cc(/C=N/NC(=O)c2ccc3c(c2)OCCO3)cc(Br)c1O	.	/	/	/	/	/
O=C(Nc1nnc(SCC(=O)N2CCCc3ccccc32)s1)c1cccc2ccccc12	.	.	.	.	/	/
COc1ccc(-n2c(C)cc(C(=O)Cn3nc(C(=O)O)c4ccccc4c3=O)c2C)cc1	.	.	.	.	/	/
CCOC(=O)/C(C#N)=C/c1cc(C)n(-c2ccccc2)c1C	54	.	.	.	65	64
O=C(/C=C/c1ccccc1)c1ccccn1	.	.	.	.	/	/
CCOc1ccc(N(C)S(=O)(=O)c2cc(-c3cc(C)no3)ccc2CC)cc1	.	/	/	/	/	/
COCC(C)n1c(C)cc(C(=O)Cn2nc(C(=O)O)c3ccccc3c2=O)c1C (configuration not stated)	42	.	.	.	52	.
CCn1c(=O)cc(OCC(=O)NCCc2ccc(OC)c(OC)c2)c2ccccc21	48	.	.	.	.	.
O=S(=O)(c1ccccc1)N1CCN(c2cc(-c3ccccc3)nc3ncnn23)CC1	.	.	.	.	/	/
COc1ccc(NC2=C(C(C)=O)C(c3ccc(N(C)C)cc3)C(C(C)=O)C(C)(O)C2)cc1 (configuration not stated)	.	.	.	.	/	/
COc1ccc(CCNC(=O)c2cc(-c3cc(Cl)cc(Cl)c3)oc2C)cc1	19	.	.	.	.	.
NS(=O)(=O)c1c(Sc2ccccc2C(=O)O)ccc2ccccc12	23	/	/	/	20	.
C=CCN(CC=C)C(=O)CN1C(=O)NC(c2ccccc2)(c2ccccc2)C1=O	.	/	/	/	/	/
Cc1cc2c3c([nH]c2cc1S(=O)(=O)N1CCC2(CC1)OCCO2)CCCC3=O	.	/	/	/	/	/
COc1ccc(Br)cc1C(=O)Nc1cccc(NC(=O)c2ccco2)c1	.	.	.	.	/	/
COc1ccc(-n2nc3c(c2NC(=O)C(C)Oc2ccccc2)CS(=O)(=O)C3)cc1 (configuration not stated)	.	/	/	/	/	/
CC(C)CC(=O)Nc1nc2ccc(S(C)(=O)=O)cc2s1	30	.	.	.	.	.
COc1cccc(Sc2nc(-c3ccccc3)ncc2S(C)(=O)=O)c1	26	/	/	/	.	14
COc1ccc(CNc2oc(COc3ccc(Cl)cc3)nc2C#N)cc1	.	.	.	.	/	/
Cc1ccc(Cl)cc1Nc1nc(-c2sc(NC(=O)c3ccccc3)nc2C)cs1	57	.	.	.	46	.
CC(=O)c1ccc2noc(-c3ccc(C)cc3)c2c1	.	.	.	.	/	/
COc1ccc(/C=C(\C#N)C(=O)N2CCOCC2)cc1Br	.	.	.	.	/	/
Cc1ccc(-c2onc3ccc(C(=O)O)cc23)cc1	72	/	/	/	61	57
Cc1cccc(/C=N\NC(=O)c2ccccc2-n2cccc2)c1	.	.	.	.	/	/
CCCc1ccc(-c2ccc(C(=O)O)cc2)nc1	50	.	.	.	56	26
